Experimental findings from ChEMBL document CHEMBL1157130, “Cytotoxic naphthoquinones from Alkanna cappadocica ( perpendicular)” (J Nat Prod, 2010) are described below.

The test system of one experiment is HT-29. Briefly: Cytotoxicity against human HT-29 cells after 48 hrs by MTT assay. The class given is functional, cell-based. The conditions noted are these: HT-29, 48 h. The method in brief:
(§1)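 Cells grown in RPMI 1640 or DMEM-Ham's F12 with 10% FBS, 2 mmol/L L-glutamine, penicillin/streptomycin, at 37 °C, 5% CO2. Exponential-phase cells seeded at 6000/well, incubated 24 h, then exposed 48 h to 0.1–10 µM compound (DMSO ≤0.1% final). MTT 0.5 mg/mL added for 3 h, formazan dissolved in DMSO, read at 570-690 nm. IC50 from % viability; three independent assays, triplicate wells.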
(Formazan colour is commonly taken as a measure of viable cells.)

A further experiment deals with MDA-MB-231. In words: Cytotoxicity against human MDA-MB-231 cells after 48 hrs by MTT assay. The experiment is classed as functional, cell-based. The conditions noted are these: MDA-MB-231, 48 h. The method, boiled down:
as §1

The test system of another experiment is PC-3. Briefly: Cytotoxicity against human PC3 cells after 48 hrs by MTT assay. The experiment is classed as functional, cell-based. The conditions noted are these: PC-3, 48 h. The method in brief:
as §1

For another experiment, the system named is AU565. Briefly: Cytotoxicity against human AU565 cells after 48 hrs by MTT assay. The experiment is classed as functional, cell-based. The following applies: AU565, 48 h. The method in brief: as §1
The next experiment has as its system HepG2. Briefly: Cytotoxicity against human HepG2 cells after 48 hrs by MTT assay. The class given is functional, cell-based. The following applies: HepG2, 48 h. The method, boiled down:
as §1

A further experiment has as its system LNCaP. Briefly: Cytotoxicity against human LNCAP cells after 48 hrs by MTT assay. The experiment is classed as functional, cell-based. The method, boiled down:
as §1

The test system of the next experiment is MCF7. Briefly: Cytotoxicity against human MCF7 cells after 48 hrs by MTT assay. The experiment is classed as functional, cell-based. The conditions noted are these: MCF7, 48 h. The method, boiled down: as §1
A further experiment deals with HeLa. Briefly: Cytotoxicity against human HeLa cells after 48 hrs by MTT assay. The class given is functional, cell-based. The method in brief:
as §1

In the next experiment the test system is SK-BR-3. Briefly: Cytotoxicity against human SKBR3 cells after 48 hrs by MTT assay. The conditions noted are these: SK-BR-3, 48 h. The class given is functional, cell-based. The method in brief: as §1
The test system of another experiment is DU-145. In words: Cytotoxicity against human DU145 cells after 48 hrs by MTT assay. The following applies: DU-145, 48 h. The class given is functional, cell-based. The method, boiled down: as §1
The subject of the next experiment is SAOS-2. In words: Cytotoxicity against human Saos2 cells after 48 hrs by MTT assay. The experiment is classed as functional, cell-based. The conditions noted are these: SAOS-2, 48 h. The method in brief: as §1
Experiment [1] can be described thus: Cytotoxicity against human Hep3B cells after 48 hrs by MTT assay. The experiment is classed as functional, cell-based, Hep 3B2. The method, boiled down:
as §1

The subject of another experiment is Vero. In words: Cytotoxicity against african green monkey Vero cells after 48 hrs by MTT assay. The experiment is classed as cell-based. The following applies: Chlorocebus sabaeus. The method in brief:
as §1

Another experiment deals with NIH3T3. Briefly: Cytotoxicity against mouse 3T3 cells after 48 hrs by MTT assay. The following applies: NIH3T3, 48 h. The class given is cell-based. The method, boiled down: as §1

As to `COc1ccc(O)c2c1C(=O)C=C([C@H](CC=C(C)C)OC(=O)C=C(C)C)C2=O`, the IC50 – broadly, the point on the concentration scale where inhibition reaches its midpoint – in the experiment on HT-29 worked out at 0.59 µM; in the experiment on MDA-MB-231, 0.26 µM; with PC-3 it was 0.42 µM; with AU565, 0.75 µM; in the experiment on HepG2 it was 0.97 µM; in the experiment on LNCaP it was 11.4 µM. Moreover, the IC50 in the experiment with MCF7 worked out at 14.8 µM; in the experiment with HeLa, 0.82 µM; in the experiment on SK-BR-3 it was 0.83 µM; in the experiment with DU-145 it was 8.55 µM; with SAOS-2, 14.5 µM; in experiment [1], 11.8 µM. Also, the IC50 in the experiment with Vero amounted to 0.79 µM; with NIH3T3, 4.67 µM.
With `COc1ccc(O)c2c1C(=O)C(CCC=C(C)C)=CC2=O`, the IC50 in the experiment on HT-29 was 5.98 µM; in the experiment on MDA-MB-231 it was 5.11 µM; in the experiment with PC-3, 7.48 µM; with AU565, 7.08 µM; with HepG2 it was 8.05 µM; in the experiment with LNCaP, 11.1 µM. Further, the IC50 with MCF7 came to 11.9 µM; with HeLa, 6.38 µM; in the experiment with SK-BR-3 it was 6.52 µM; in the experiment on DU-145, 12.1 µM; in the experiment on SAOS-2, 12.5 µM; in experiment [1], 24.5 µM. In addition, the IC50 in the experiment with Vero was 6.39 µM; in the experiment on NIH3T3 it was 6.57 µM.
Consider `COc1ccc(O)c2c1C(=O)C=C([C@H](CC=C(C)C)OC(C)=O)C2=O`, for which the IC50 in the experiment on HT-29 was 0.62 µM; with MDA-MB-231, 0.09 µM; with PC-3 it was 0.78 µM; with AU565, 0.59 µM; in the experiment on HepG2, 0.87 µM; with LNCaP, 11 µM. The IC50 in the experiment with MCF7 amounted to 14.1 µM; with HeLa, 0.66 µM; with SK-BR-3, 0.44 µM; in the experiment on DU-145 it was 7.41 µM; with SAOS-2 it was 13.8 µM; in experiment [1] it was 10.2 µM. Further, the IC50 in the experiment on Vero was determined as 0.59 µM; in the experiment with NIH3T3 it was 0.66 µM.
`COc1ccc(O)c2c1C(=O)C=C(CCC=C(C)C)C2=O`: the IC50 in the experiment with HT-29 came to 5.09 µM; with MDA-MB-231 it was 1.19 µM; with PC-3, 6.81 µM; with AU565, 0.88 µM; with HepG2 it was 7.64 µM; in the experiment with LNCaP it was 10.9 µM. The IC50 with MCF7 is 16 µM; in the experiment on HeLa it was 0.91 µM; in the experiment on SK-BR-3 it was 2.2 µM; with DU-145, 8.71 µM; in the experiment with SAOS-2, 20.4 µM; in [1] it was 15.8 µM. In addition, the IC50 in the experiment on Vero is 0.98 µM; in the experiment on NIH3T3, 5.18 µM.
With `CC(C)=CC[C@H](OC(=O)C=C(C)C)C1=CC(=O)c2c(O)ccc(O)c2C1=O`, the IC50 in the experiment on HT-29 was found to be 0.8 µM; in the experiment on MDA-MB-231, 0.32 µM; with PC-3, 1.1 µM; in the experiment on AU565 it was 0.62 µM; with HepG2, 1 µM; with LNCaP, 11.3 µM. The IC50 turned out to be 5.15 µM with MCF7; 0.96 µM with HeLa; 0.68 µM in the experiment with SK-BR-3; 4.81 µM in the experiment with DU-145; 0.84 µM in the experiment on SAOS-2; 4.09 µM in experiment [1]. In addition, the values for the IC50 in the experiment with Vero and in the experiment with NIH3T3 were 0.32 µM and 0.77 µM, respectively.
In the case of `CC(=O)O[C@@H](CC=C(C)C)C1=CC(=O)c2c(O)ccc(O)c2C1=O` [ACETYLALKANNIN], the IC50 in the experiment on HT-29 was found to be 10.5 µM; in the experiment with MDA-MB-231, 8.47 µM; with PC-3, 11 µM; with AU565, 0.88 µM; in the experiment on HepG2 it was 7.41 µM; in the experiment on LNCaP, 11.5 µM. The IC50 stood at 7.05 µM with MCF7; 6.75 µM with HeLa; 1.66 µM in the experiment on SK-BR-3; 6.65 µM with DU-145; 4.93 µM with SAOS-2; 6.06 µM in experiment [1]. For the same compound, the results for the IC50 in the experiment on Vero and with NIH3T3 were 0.76 µM and 7.73 µM, respectively.
Regarding `CC(C)=CC[C@H](O)C1=CC(=O)c2c(O)ccc(O)c2C1=O` [ALKANNIN], the IC50 in the experiment with HT-29 came to 4.03 µM; in the experiment on MDA-MB-231, 4.27 µM; with PC-3, 3.25 µM; in the experiment with AU565, 0.9 µM; in the experiment with HepG2, 3.8 µM; in the experiment with LNCaP, 10.7 µM. Besides, the IC50 stood at 3.06 µM with MCF7; 0.91 µM in the experiment with HeLa; 0.78 µM in the experiment on SK-BR-3; 5.02 µM with DU-145; 2.31 µM with SAOS-2; 3.84 µM in experiment [1]. For the same compound, the values for the IC50 in the experiment on Vero and in the experiment on NIH3T3 were 0.7 µM and 5.21 µM, respectively.
On to `CC(C)=CCCC1=CC(=O)c2c(O)ccc(O)c2C1=O` [DEOXYSHIKONIN], for which the half-maximal inhibitory concentration (IC50) in the experiment with HT-29 turned out to be 5.12 µM; in the experiment on MDA-MB-231 it was 5.08 µM; in the experiment with PC-3, 4.29 µM; in the experiment on AU565 it was 0.92 µM; with HepG2, 0.9 µM; in the experiment on LNCaP, 12.2 µM. The IC50 in the experiment with MCF7 turned out to be 0.79 µM; in the experiment on HeLa it was 0.85 µM; in the experiment with SK-BR-3, 0.69 µM; with DU-145, 1.24 µM; with SAOS-2 it was 0.85 µM; in experiment [1] it was 6.02 µM. Further, the IC50 in the experiment with Vero amounted to 0.66 µM; in the experiment on NIH3T3, 5.84 µM.
With `COc1cccc2c1C(=O)c1c(O)c3c(c(O)c1C2=O)C[C@@](O)(C(=O)CO)C[C@@H]3O[C@H]1C[C@H](N)[C@H](O)[C@H](C)O1` [DOXORUBICIN], the half-inhibitory concentration (IC50) is 2.05 µM in the experiment with HT-29, 2 µM with MDA-MB-231, 3.16 µM in the experiment with PC-3 and 3.7 µM in the experiment with NIH3T3.
For `COc1cc([C@@H]2c3cc4c(cc3[C@@H](O[C@@H]3O[C@@H]5CO[C@@H](C)O[C@H]5[C@H](O)[C@H]3O)[C@H]3COC(=O)[C@H]23)OCO4)cc(OC)c1O` [ETOPOSIDE] the same measures were 30.4 µM, 23.2 µM, 69.5 µM and 63 µM.
